Assay [1] can be described thus: Concentration of 50% inhibition of KIAA1363 was determined using FP-Rh as radioligand. The essentials: (§1)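 Competitive activity-based profiling of native membrane proteomes (brain, heart) with no purified enzyme or substrate. Proteome was incubated with rhodamine-tagged fluorophosphonate (FP-Rh) across systematically varied inhibitor concentrations under kinetically controlled conditions. Labeled serine hydrolases were resolved by SDS-PAGE and fluorescence-detected. Loss of band labeling gave IC50 for each enzyme.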

Assay [2] deals with T1, Fatty-acid amide hydrolase 1 (Homo sapiens, UniProt O00519).
T1 sequence (O00519 whole entry): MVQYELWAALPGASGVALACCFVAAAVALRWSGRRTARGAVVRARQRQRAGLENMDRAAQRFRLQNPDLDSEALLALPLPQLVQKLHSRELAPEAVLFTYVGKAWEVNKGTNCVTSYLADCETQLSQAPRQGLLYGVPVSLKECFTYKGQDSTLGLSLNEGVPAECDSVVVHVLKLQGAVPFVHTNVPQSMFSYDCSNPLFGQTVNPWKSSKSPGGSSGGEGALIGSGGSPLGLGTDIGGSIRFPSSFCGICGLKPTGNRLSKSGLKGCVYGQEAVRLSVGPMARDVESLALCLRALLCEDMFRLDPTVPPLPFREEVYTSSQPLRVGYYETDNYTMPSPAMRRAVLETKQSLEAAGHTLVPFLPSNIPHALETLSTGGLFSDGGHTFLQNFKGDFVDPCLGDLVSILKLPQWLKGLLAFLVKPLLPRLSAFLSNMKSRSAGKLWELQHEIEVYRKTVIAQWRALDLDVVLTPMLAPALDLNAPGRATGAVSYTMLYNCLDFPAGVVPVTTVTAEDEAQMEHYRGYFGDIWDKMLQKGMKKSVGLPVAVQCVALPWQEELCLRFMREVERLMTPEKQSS
Nature of the assay: Inhibitory concentration of fatty acid amide hydrolase using FP-Rh radioligand. The procedure, abridged:
as §1

A further assay deals with T2, Liver carboxylesterase 1 (Homo sapiens, UniProt P23141).
T2 sequence (P23141 whole entry): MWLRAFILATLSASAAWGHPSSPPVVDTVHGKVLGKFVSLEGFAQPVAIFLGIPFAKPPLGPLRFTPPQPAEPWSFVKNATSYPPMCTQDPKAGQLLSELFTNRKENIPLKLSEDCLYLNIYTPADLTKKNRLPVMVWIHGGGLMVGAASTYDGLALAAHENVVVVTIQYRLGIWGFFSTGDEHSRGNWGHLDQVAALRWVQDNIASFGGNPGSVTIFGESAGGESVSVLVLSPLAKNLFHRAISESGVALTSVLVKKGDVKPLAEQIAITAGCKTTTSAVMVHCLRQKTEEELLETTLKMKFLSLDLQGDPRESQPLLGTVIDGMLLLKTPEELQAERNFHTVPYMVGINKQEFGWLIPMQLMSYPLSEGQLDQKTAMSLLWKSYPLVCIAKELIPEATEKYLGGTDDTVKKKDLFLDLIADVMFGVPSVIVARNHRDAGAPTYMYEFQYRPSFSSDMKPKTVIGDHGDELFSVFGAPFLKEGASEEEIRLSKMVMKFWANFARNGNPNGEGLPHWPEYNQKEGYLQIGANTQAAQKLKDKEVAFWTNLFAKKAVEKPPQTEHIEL
Nature of the assay: Inhibitory concentration of triacylgylcerol hydrolase using FP-Rh radioligand. The procedure, abridged:
as §1

The target of assay [3] is T3, Fatty-acid amide hydrolase 1 (Mus musculus, UniProt O08914).
T3 sequence (O08914 whole entry): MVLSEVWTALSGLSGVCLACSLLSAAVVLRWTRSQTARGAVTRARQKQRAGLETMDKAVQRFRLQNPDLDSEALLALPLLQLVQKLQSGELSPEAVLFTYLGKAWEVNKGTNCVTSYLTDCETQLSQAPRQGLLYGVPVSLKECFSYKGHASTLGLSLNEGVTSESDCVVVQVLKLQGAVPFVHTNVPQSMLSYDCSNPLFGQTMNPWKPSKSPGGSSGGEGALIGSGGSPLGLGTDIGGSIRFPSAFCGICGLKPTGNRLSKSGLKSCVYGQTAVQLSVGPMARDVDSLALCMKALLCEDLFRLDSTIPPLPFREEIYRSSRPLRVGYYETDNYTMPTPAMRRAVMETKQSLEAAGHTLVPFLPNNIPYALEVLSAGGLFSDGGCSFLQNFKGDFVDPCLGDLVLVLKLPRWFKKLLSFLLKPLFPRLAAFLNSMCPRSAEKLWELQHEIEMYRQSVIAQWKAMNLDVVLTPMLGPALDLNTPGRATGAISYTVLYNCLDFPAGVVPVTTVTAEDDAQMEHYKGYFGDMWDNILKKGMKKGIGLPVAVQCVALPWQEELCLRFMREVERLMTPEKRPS
Put plainly: Inhibitor affinity towards enzymes of class serine hydrolase was determined using biotin or fluorescent as radioligand (FP-biotin or FP-Rh).

“And” between values parts separate entries of the source, which are not always exact repeats. Equal entries are not always repeated.

For `O=C(CCCCCCCCc1ccccc1)c1nnc(-c2ccccn2)o1`, the values for the IC50 (in assay [1]; in assay [2]; on Liver carboxylesterase 1) were 3000 nM, 0.8 nM and 500 nM, respectively. In assay [3], the Ki was 0.85 nM and 0.83 nM.
As to `O=C(CCCCCCc1ccccc1)c1nnc(-c2cccnc2)o1`, the IC50 in assay [1] is > 100000 nM; in assay [2] it was 20 nM; on Liver carboxylesterase 1, 100 nM. In addition, the Ki in assay [3] came to 1 nM.
In the same order, the values of `CCCCCCCC/C=C\CCCCCCCC(=O)c1ncc(-c2ccccc2)o1` are > 100000 nM, 5000 nM, 50000 nM and 320 nM.
`O=C(CCCCCCCc1ccccc1)c1nnc(-c2ccco2)o1`: the Ki in assay [3] came out at 0.29 nM.
Turning to `CCCCCCCC/C=C\CCCCCCCC(=O)c1ncco1`, the values for the IC50 (in assay [1]; in assay [2]; at Liver carboxylesterase 1) were > 100000 nM, 2000 nM and 9000 nM, respectively. For the same compound, the Ki in assay [3] was determined as 100 nM.
The corresponding values for `CCCCCCCC/C=C\CCCCCCCC(=O)c1nnc(-c2ccccc2)o1` are > 100000 nM, 200 nM, 20000 nM and 16 nM.
Turning to `O=C(CCCCCCc1ccccc1)c1nnc(-c2ccccn2)o1`, the IC50 in assay [1] came to 90000 nM; in assay [2], 1 nM; at Liver carboxylesterase 1 it was 140 nM.
On to `CCCCCCCC/C=C\CCCCCCCC(=O)c1nc2ncccc2o1`, for which the IC50 in assay [1] amounted to 60000 nM; in assay [2] it was 40 nM; at Liver carboxylesterase 1 it was 1000 nM. The same compound displayed a Ki in assay [3] of 2.3 nM.
The corresponding values for `CCCCCCCC(=O)C(F)(F)F` are 1500 nM, 30000 nM, 2 nM and 1200 nM.
In the same order, the values of `O=C(CCCCCc1ccccc1)c1nc2ncccc2o1` are 10000 nM, 1 nM, 1 nM and 0.2 nM.
The corresponding values for `O=C(CCCCCCCc1ccccc1)C(F)(F)F` are 200 nM, 2000 nM, 5 nM and 25 nM.
As to `CCCCCCCCCCCC(=O)C(F)(F)F`, the figures for the IC50 (in assay [1]; in assay [2]; at Liver carboxylesterase 1) were 500 nM, 10000 nM and 70 nM, respectively. In assay [3], this compound returned a Ki of 140 nM.
In the same order, the values of `O=C(CCCCCCc1ccccc1)c1nnc(-c2ccncc2)o1` are > 100000 nM, 20 nM, 30 nM and 1 nM.
Turning to `O=C(CCCCCCCc1ccccc1)c1nnc(-c2ccccn2)o1`, the IC50 is 60000 nM in assay [1], 0.6 nM in assay [2] and 200 nM at Liver carboxylesterase 1.
Regarding `O=C(CCCCCCCCc1ccccc1)c1ncc(-c2ccccn2)o1`, the IC50 in assay [1] is > 100000 nM; in assay [2] it was 30 nM; on Liver carboxylesterase 1 it was 6000 nM. The compound also showed a Ki in assay [3] of 7.8 nM.
The corresponding values for `CCCCCCCCCC(=O)C(F)(F)F` are 400 nM, 10000 nM, 10 nM and 130 nM.
The corresponding values for `O=C(CCCCCCCc1ccccc1)c1ncc(-c2ccccn2)o1` are > 100000 nM, 8 nM, 1000 nM and 7.5 nM.
The corresponding values for `CCCCCCCC/C=C/CCCCCCCC(=O)C(F)(F)F` are 1000 nM, 5000 nM, 5000 nM and 80 nM.
In turn, `O=C(CCCCCCc1ccccc1)c1nnc(-c2ccccc2)o1` returned a Ki in assay [3] of 2 nM.
As for `O=C(CCCCCc1ccccc1)C(F)(F)F`, the IC50 stood at 800 nM in assay [1], 5000 nM in assay [2] and 0.5 nM at Liver carboxylesterase 1. Moreover, in assay [3], the Ki was found to be 170 nM.
`O=C(CCCCCc1ccccc1)c1nc2ccccc2o1`: the results for the IC50 (in assay [1]; in assay [2]; on Liver carboxylesterase 1) were > 100000 nM, 10000 nM and 20 nM, respectively. In addition, in assay [3], the Ki is 220 nM.
Regarding `O=C(CCCCCCCCc1ccccc1)c1nc2ncccc2o1`, the IC50 in assay [1] worked out at 10000 nM; in assay [2], 0.1 nM; on Liver carboxylesterase 1, 5 nM. In assay [3], this compound yielded a Ki of 0.52 nM.
As to `O=C(CCCCCCc1ccccc1)c1ncc(-c2ccccn2)o1`, in assay [1], the IC50 is > 100000 nM.
For the compound `CCCCCCCCCCCCCCCCCC(=O)C(F)(F)F`, the IC50 in assay [1] stood at 6600 nM; in assay [2] it was 6400 nM; on Liver carboxylesterase 1, 4600 nM. In assay [3], this compound returned a Ki of 240 nM.
For the compound `O=C(CCCCCc1ccccc1)c1nnc(-c2cccnc2)o1`, the Ki in assay [3] is 0.85 nM.
Consider `O=C(CCCCCCc1ccccc1)C(F)(F)F`, for which the IC50 in assay [1] came out at 200 nM; in assay [2] it was 5000 nM; on Liver carboxylesterase 1 it was 1 nM. This compound came in with a Ki in assay [3] of 100 nM.
The corresponding values for `O=C(CCCCCc1ccccc1)c1ncc(-c2ccccn2)o1` are > 100000 nM, 100 nM, 200 nM and 11 nM.
In assay [3], `O=C(CCCCCCc1ccccc1)c1nnc(-c2ccco2)o1` showed a Ki of 0.56 nM.
Still for that read-out and setting: under `CCCCCCCC/C=C\CCCCCCCC(=O)c1nnco1` stands 90 nM.
With `O=C(CCCCCCCc1ccccc1)c1nc2ncccc2o1`, the figures for the IC50 (in assay [1]; in assay [2]; at Liver carboxylesterase 1) were 20000 nM, 0.3 nM and 5 nM, respectively. In assay [3], this compound registered a Ki of 0.39 nM.
Regarding `O=C(CCCCCc1ccccc1)c1nnc(-c2ccccn2)o1`, the figures for the IC50 (in assay [1]; in assay [2]; at Liver carboxylesterase 1) were 50000 nM, 4 nM and 30 nM, respectively.
For `CCCCCCCC/C=C\CCCCCCCC(=O)c1nnc(-c2ccccn2)o1`, the results for the IC50 (in assay [1]; in assay [2]; at Liver carboxylesterase 1) were > 100000 nM, 4 nM and 20000 nM, respectively. The compound also returned a Ki in assay [3] of 3 nM.
In the same order, the values of `CCCCCCCC/C=C\CCCCCCCC(=O)c1ncc(-c2ccccn2)o1` are > 100000 nM, 200 nM, 50000 nM and 18 nM.
In the same order, the values of `CCCCCCCC/C=C\CCCCCCCC(=O)c1nc2ccccc2o1` are > 100000 nM, 10000 nM, 10000 nM and 370 nM.
In the same order, the values of `O=C(CCCCCCc1ccccc1)c1nc2ncccc2o1` are 20000 nM, 0.3 nM, 3 nM and 0.28 nM.

What is called IC50 is the concentration at which inhibition is half-maximal. Read a low IC50 as greater potency. Usually Ki stands for the dissociation constant of the complex between target and ligand, obtained from inhibition or displacement. Read a high Ki as weaker binding.

The values above are taken from ChEMBL document CHEMBL1142011, “Discovery of an exceptionally potent and selective class of fatty acid amide hydrolase inhibitors enlisting proteome-wide selectivity screening: concurrent optimization of enzyme inhibitor potency and selectivity” (Bioorg Med Chem Lett, 2005).
